16 compounds from PubChem BioAssay can be followed below.

The source made the active and inactive calls.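 The calls were made as follows, unless noted: active = viability at or under a set limit in both replicates, limit being median viability minus 3 SD (cut at about 48% in these data, passing the limit was not always enough); inconclusive = at or under the limit in just one replicate; inactive = at or above the limit in both replicates.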

Test [1] in a line: Her2 expression decrease, cell viability multiplex – SKBR3 breast tumor cells, AlphaScreen, ATP viability, primary screen (AID 461;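 active = Her2 level under about 52% in both replicate screens, with viability over 70% of control, limit read from the data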;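 as to Her2 level: lower value means less Her2 protein in the cells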;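 as to viability: percent of carrier control wells set as 100% viability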). The note with it: SKBR3 Her2 protein level, 18-24 h, measured here: SKBR3 viability, ATP luminescence, at 10 µM. (Alpha assays give light when donor and acceptor beads are brought close together.)
The target in test [2] is Receptor tyrosine-protein kinase erbB-2 (Homo sapiens) (UniProt P04626). Described as above. Particulars: 18-24 h, at 10 µM, stronger effect = lower value.
The nature of test [3]: reduced viability of SK-BR-3 breast cancer cells – cell-based, 24 h, human, pilot screen (AID 572;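 active = viability at or below 10% of carrier control in both of two separate runs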;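 also: compound exposure lasted between 18 and 24 h rather than exactly 24 h; 100% = carrier-treated control wells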). The note with it: SK-BR-3 viability, CellTiter-Glo luminescence, at 10 µM, stronger effect = lower value. On the technique in general: ATP-based viability assays read luminescence as a measure of living cells.
Test [4] in a line: HUVEC growth inhibition – cell-based, human, primary screen (AID 575;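 active = viability at or below 30% in both replicate assays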;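 also: 100% = median of untreated cell wells with 0.1% DMSO on each plate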). Particulars: HUVEC proliferation, CellTiter-Glo luminescence, 72 h; at 10 µM; stronger effect = lower value. The procedure, abridged:
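material = primary HUVEC, no more than 12 passages | input = 1250 cells per well | controls = vehicle and MePR control wells | measured by = CTG luminescence | times = 72 h compound incubation | format = collagen-coated 384-well format | read-out = % viability vs DMSO wells | doses = single 10 µM dose, 0.1% DMSO, from 5x medium stock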

Test [5] in a line: H69AR cell proliferation blockers – human, duplicate replicates, primary screen (AID 580).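 Also: 100% = mean luminescence of untreated wells and 0% = no signal.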 The note with it: H69AR lung tumor cells viability, ATP luminescence, 72 h; at 10 µM; stronger effect = lower value.
The nature of test [6]: MRP1 drug-resistance reversers in H69AR cells – cell-based, doxorubicin co-treatment, pilot screen (AID 601;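 active = viability loss from added drug above about 55%, and viability with drug at most 40%, in both replicates, limit read from the data, passing the limit was not always enough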). Particulars: CellTiter-Glo, 72 h, at 10 µM; for differential viability (reversal): stronger effect = higher value.
Test [7] in a line: yeast transport mutant growth inhibition pilot in 384-well plates, post-Golgi transport modulator project (AID 636; in the data active = inhibition above about 31%). The note with it: absorbance 615 nm, about 18 h, stronger effect = higher value.
Test [8] in a line: growth suppression of yeast trafficking mutant, preliminary HTS, modulators of trafficking downstream of Golgi apparatus project, 1536-format plate, OD 615 nm (AID 637; in the data active = inhibition above about 30%). The note with it: yeast transport mutant growth, absorbance 615 nm, 18 h; stronger effect = higher value.
Where [9] appears, read: H69AR cells + 2 uM doxorubicin, measured here: viability with 2 uM doxorubicin, stronger effect = lower value.
The mark [10] stands for this setting: H69AR cells, compound alone cytotoxicity.

Receptor tyrosine-protein kinase erbB-2 (Homo sapiens), sequence (P04626 whole entry, looked up): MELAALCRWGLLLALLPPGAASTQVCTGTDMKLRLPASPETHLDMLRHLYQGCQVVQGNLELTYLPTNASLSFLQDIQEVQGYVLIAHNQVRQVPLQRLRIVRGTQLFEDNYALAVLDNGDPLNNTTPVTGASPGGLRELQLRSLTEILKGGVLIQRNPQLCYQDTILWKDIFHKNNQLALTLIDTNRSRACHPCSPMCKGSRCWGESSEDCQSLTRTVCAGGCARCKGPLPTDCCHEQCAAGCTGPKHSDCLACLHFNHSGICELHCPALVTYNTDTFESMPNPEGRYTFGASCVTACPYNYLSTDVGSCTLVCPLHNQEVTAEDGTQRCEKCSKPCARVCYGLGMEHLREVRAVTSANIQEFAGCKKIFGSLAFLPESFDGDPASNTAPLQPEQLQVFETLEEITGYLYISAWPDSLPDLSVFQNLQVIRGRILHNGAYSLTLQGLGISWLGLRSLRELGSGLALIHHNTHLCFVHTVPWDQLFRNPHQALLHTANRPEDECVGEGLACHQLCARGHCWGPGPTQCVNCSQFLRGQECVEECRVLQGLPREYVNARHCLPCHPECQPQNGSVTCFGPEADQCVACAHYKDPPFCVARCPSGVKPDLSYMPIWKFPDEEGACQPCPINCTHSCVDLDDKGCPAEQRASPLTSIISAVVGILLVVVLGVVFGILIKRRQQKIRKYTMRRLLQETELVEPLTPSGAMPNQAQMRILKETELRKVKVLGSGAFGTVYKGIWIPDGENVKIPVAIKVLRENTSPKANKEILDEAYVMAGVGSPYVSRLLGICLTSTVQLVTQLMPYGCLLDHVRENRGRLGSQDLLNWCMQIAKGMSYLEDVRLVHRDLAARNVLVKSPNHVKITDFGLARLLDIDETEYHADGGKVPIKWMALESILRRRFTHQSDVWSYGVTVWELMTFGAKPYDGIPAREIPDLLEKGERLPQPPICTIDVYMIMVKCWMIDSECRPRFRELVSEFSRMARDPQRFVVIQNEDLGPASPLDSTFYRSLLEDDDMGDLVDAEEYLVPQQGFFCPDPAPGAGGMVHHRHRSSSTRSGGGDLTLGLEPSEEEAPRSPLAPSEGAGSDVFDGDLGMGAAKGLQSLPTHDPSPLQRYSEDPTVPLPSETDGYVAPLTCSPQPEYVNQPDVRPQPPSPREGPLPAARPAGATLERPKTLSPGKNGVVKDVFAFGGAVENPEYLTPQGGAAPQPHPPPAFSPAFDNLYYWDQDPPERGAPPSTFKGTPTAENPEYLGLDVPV

With `Cc1nnc(SCc2cc(=O)[nH]c(N3CCCCC3)n2)s1`, the viability was 94% in test [1]; 94% (inactive) in test [3]; 107% (inactive) in test [4]; 94.1% (inactive) in test [5]; 91.9% in test [6] (setting [9]); 94.1% in test [6] (setting [10]). The Her2 level in test [2] is 86.5% (inactive). In test [6] (H69AR cells + 2 uM doxorubicin), the differential viability (reversal) is 2.25% (inactive). Moreover, the inhibition is -7.3% (inactive) in test [7] and -2.86% (inactive) in test [8].
Take `CCCCCCOC(=O)C(C#N)c1nc2ccccc2nc1N1CCCCC1` (stereo not given): the viability is 94% in test [1]; 94% (inactive) in test [3]; 63.8% (inactive) in test [4]; 89.1% (inactive) in test [5]; 101% in test [6] (setting [9]); 89.1% in test [6] (setting [10]). The Her2 level in test [2] was 88% (inactive). Besides, the differential viability (reversal) in test [6] (H69AR cells + 2 uM doxorubicin) is -11.9% (inactive). Moreover, the inhibition was -2.47% (inactive) in test [7] and -2.33% (inactive) in test [8].
In the case of `COc1cccc(C2C(C(=O)c3cc4ccccc4o3)=C(O)C(=O)N2CCN(C)C)c1OC` (stereo not given), the viability was 104% in test [1]; 104% (inactive) in test [3]; 96.8% (inactive) in test [4]; 100% (inactive) in test [5]; 95.4% in test [6] (setting [9]); 100% in test [6] (setting [10]). For the same compound, the Her2 level in test [2] was 94.5% (inactive). For the same compound, the differential viability (reversal) in test [6] (H69AR cells + 2 uM doxorubicin) is 4.93% (inactive). Moreover, the inhibition is -3.87% (inactive) in test [7] and 11.3% (inactive) in test [8].
With `CCn1c(SCC(N)=O)nc2c1c(=O)n(C)c(=O)n2C`, the viability in test [1] was 107%; in test [3], 107% (inactive); in test [4], 90% (inactive); in test [5] it was 95.9% (inactive); in test [6] (setting [9]) it was 91.1%; in test [6] (setting [10]), 95.9%. The Her2 level in test [2] was 95% (inactive). Moreover, the differential viability (reversal) in test [6] (H69AR cells + 2 uM doxorubicin) was 4.83% (inactive). The figures for the inhibition in test [7] and in test [8] were -2.63% (inactive) and -1.27% (inactive), respectively.
In the case of `CCOc1ccccc1NC(=O)C1CCCN1C(=O)OCc1ccccc1` (stereo not given), the viability is 84.5% in test [1]; 84.5% (inactive) in test [3]; 111% (inactive) in test [4]; 87.6% (inactive) in test [5]; 85.3% in test [6] (setting [9]); 87.6% in test [6] (setting [10]). Besides, in test [2], the Her2 level was 93.5% (inactive). In test [6] (H69AR cells + 2 uM doxorubicin), the differential viability (reversal) was 2.29% (inactive). In addition, the figures for the inhibition in test [7] and in test [8] were -1.71% (inactive) and -10% (inactive), respectively.
With `O=C(OCCN1C(=O)c2ccccc2C1=O)c1ccc(S(=O)(=O)N2CCCCCC2)cc1`, the viability in test [1] was 114%; in test [3] it was 114% (inactive); in test [4], 78.5% (inactive); in test [5], 105% (inactive); in test [6] (setting [9]) it was 87.6%; in test [6] (setting [10]) it was 105%. The Her2 level in test [2] is 76.5% (inactive). In addition, the differential viability (reversal) in test [6] (H69AR cells + 2 uM doxorubicin) was 17.6% (inactive). The inhibition was -6.22% (inactive) in test [7] and 1.11% (inactive) in test [8].
For `Cc1nc(SCC(=O)Nc2ccccc2C(F)(F)F)c2c(=O)n(C)c(=O)n(C)c2n1`, the viability in test [1] is 87%; in test [3] it was 87% (inactive); in test [4] it was 80.3% (inactive); in test [5] it was 74% (inactive); in test [6] (setting [9]) it was 76.3%; in test [6] (setting [10]) it was 74%. Moreover, in test [2], the Her2 level is 85% (inactive). Also, the differential viability (reversal) in test [6] (H69AR cells + 2 uM doxorubicin) was -2.32% (inactive). Moreover, the inhibition in test [7] was -3.87% (inactive); in test [8] it was 3.61% (inactive).
With `Cc1ccc(C(=O)C2COC(=O)C2)cc1` (stereo not given), the viability in test [1] was 109%; in test [3], 109% (inactive); in test [4], 95.7% (inactive); in test [5], 85.3% (inactive); in test [6] (setting [9]), 82.2%; in test [6] (setting [10]), 85.3%. In test [2], the Her2 level was 80.5% (inactive). Further, in test [6] (H69AR cells + 2 uM doxorubicin), the differential viability (reversal) was 3.12% (inactive). The inhibition in test [7] is -1.97% (inactive); in test [8], -4.84% (inactive).
Turning to `O=C(Nc1ccccc1N1CCCCC1)c1ncoc1-c1ccc(F)cc1`, the viability in test [1] is 115%; in test [3], 115% (inactive); in test [4] it was 78.1% (inactive); in test [5], 84.6% (inactive); in test [6] (setting [9]) it was 85.8%; in test [6] (setting [10]), 84.6%. Moreover, in test [2], the Her2 level was 109% (inactive). Moreover, the differential viability (reversal) in test [6] (H69AR cells + 2 uM doxorubicin) was -1.2% (inactive). The results for the inhibition in test [7] and in test [8] were -3.47% (inactive) and -2.86% (inactive), respectively.
Take `Cc1ccc(-c2nnc(N(C)C(=O)c3ccccn3)s2)cn1`: the viability in test [1] was 133%; in test [3] it was 133% (inactive); in test [4], 90.9% (inactive); in test [5], 103% (inactive); in test [6] (setting [9]), 82.3%; in test [6] (setting [10]) it was 103%. In addition, in test [2], the Her2 level is 94.5% (inactive). Moreover, in test [6] (H69AR cells + 2 uM doxorubicin), the differential viability (reversal) is 20.9% (inactive). In addition, the results for the inhibition in test [7] and in test [8] were -6.85% (inactive) and -4.6% (inactive), respectively.
Take `CCC(Oc1ccc2ccccc2c1)C(=O)O` (stereo not given): the viability in test [1] is 89.5%; in test [3], 89.5% (inactive); in test [4] it was 85.6% (inactive); in test [5], 80.1% (inactive); in test [6] (setting [9]), 81.6%; in test [6] (setting [10]), 80.1%. In addition, the Her2 level in test [2] is 98.5% (inactive). The differential viability (reversal) in test [6] (H69AR cells + 2 uM doxorubicin) was -1.54% (inactive). Besides, the values for the inhibition in test [7] and in test [8] were -3.33% (inactive) and 1.15% (inactive), respectively.
Consider `Fc1ccc(NCc2nnc(SCc3nnc(-c4ccccc4)o3)n2CC2CCCO2)cc1` (stereo not given), for which the viability was 96.5% in test [1]; 96.5% (inactive) in test [3]; 97.8% (inactive) in test [4]; 78.9% (inactive) in test [5]; 97.3% in test [6] (setting [9]); 78.9% in test [6] (setting [10]). The Her2 level in test [2] is 109% (inactive). For the same compound, the differential viability (reversal) in test [6] (H69AR cells + 2 uM doxorubicin) was -18.4% (inactive). Also, the inhibition in test [7] is -0.54% (inactive); in test [8], 15.4% (inactive).
Consider `Cc1nnc(SCC(=O)NCCN2C(=O)CSC2=O)s1`, for which the viability in test [1] was 96.5%; in test [3], 96.5% (inactive); in test [4], 114% (inactive); in test [5], 98.3% (inactive); in test [6] (setting [9]), 100%; in test [6] (setting [10]), 98.3%. The Her2 level in test [2] is 102% (inactive). In addition, the differential viability (reversal) in test [6] (H69AR cells + 2 uM doxorubicin) was -1.88% (inactive). Besides, the results for the inhibition in test [7] and in test [8] were -3.24% (inactive) and 0.63% (inactive), respectively.
As to `CCn1c(=N)n(CC(O)c2ccco2)c2ccccc21` (stereo not given), the viability in test [1] was 94.5%; in test [3], 94.5% (inactive); in test [4], 116% (inactive); in test [5] it was 90.4% (inactive); in test [6] (setting [9]), 80.1%; in test [6] (setting [10]), 90.4%. Besides, in test [2], the Her2 level is 119% (inactive). The differential viability (reversal) in test [6] (H69AR cells + 2 uM doxorubicin) was 10.3% (inactive). Also, the inhibition in test [7] was -4.49% (inactive); in test [8], 4.67% (inactive).
Take `Cc1ccc(C)c(N(CC(=O)NCc2ccco2)C(=O)CCC(=O)Nc2ccccn2)c1`: the viability is 93% in test [1]; 93% (inactive) in test [3]; 81.8% (inactive) in test [4]; 68.6% (inactive) in test [5]; 74% in test [6] (setting [9]); 68.6% in test [6] (setting [10]). For the same compound, in test [2], the Her2 level is 92% (inactive). For the same compound, the differential viability (reversal) in test [6] (H69AR cells + 2 uM doxorubicin) was -5.34% (inactive). In addition, the inhibition was -3.25% (inactive) in test [7] and -1.43% (inactive) in test [8].
For the compound `CCOC(=O)c1nnn(CC(=O)Nc2cccc(F)c2)c1C(=O)OCC`, the viability in test [1] is 112%; in test [3] it was 112% (inactive); in test [4] it was 100% (inactive); in test [5], 96.2% (inactive); in test [6] (setting [9]), 92.4%; in test [6] (setting [10]), 96.2%. Also, the Her2 level in test [2] is 95% (inactive). Further, in test [6] (H69AR cells + 2 uM doxorubicin), the differential viability (reversal) was 3.89% (inactive). In addition, the inhibition is -1.04% (inactive) in test [7] and -6.35% (inactive) in test [8].

The viability is a read-out of living cells in per cent, often relative to untreated cells. What is called inhibition is the change of the read-out against control, counted positive when it falls.
